ChEMBL document CHEMBL1126276, “Synthesis and antimalarial properties of 1-imino derivatives of 7-chloro-3-substituted-3,4-dihydro-1,9(2H,10H)-acridinediones and related structures” (J Med Chem, 1992)
Where “and” joins values, the source holds several entries; their conditions need not be identical. Equal values may be shown once.

Assays:
Assay type in all cases: functional
Plasmodium berghei [1] = assay: Antimalarial activity in Plasmodium berghei infected mice (Mus musculus) after 160 mg/kg subcutaneous dose
Outline: (§1)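 […] in mice infected with a normal drug-sensitive P. berghei strain. Compound dissolved or suspended in sesame or peanut oil, given as a single subcutaneous dose 72 h postinfection.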

Plasmodium berghei [2] = assay: Antimalarial activity Plasmodium berghei infected mice (Mus musculus) after 640 mg/kg subcutaneous dose; outline: as §1
Plasmodium berghei [3] = assay: Antimalarial activity in Plasmodium berghei infected mice (Mus musculus) after 40 mg/kg subcutaneous dose; outline: as §1
Plasmodium berghei [4] = assay: Antimalarial activity in Plasmodium berghei infected mice (Mus musculus) after subcutaneous 160 mg/kg dose
Outline: (§2)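 Normal drug-sensitive P. berghei strain in mice. Compound dissolved or suspended in sesame or peanut oil, given parenterally as a single subcutaneous dose 72 h postinfection.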

Plasmodium berghei [5] = assay: Antimalarial activity in Plasmodium berghei infected mice (Mus musculus) after subcutaneous 320 mg/kg dose; outline: as §2
Plasmodium berghei [6] = assay: Antimalarial activity in Plasmodium berghei infected mice (Mus musculus) after subcutaneous 640 mg/kg dose; outline: as §2
Plasmodium berghei [7] = assay: Antimalarial activity in Plasmodium berghei infected mice (Mus musculus) after 80 mg/kg subcutaneous dose; outline: as §1
Plasmodium berghei [8] = assay: Antimalarial activity in Plasmodium berghei infected mice (Mus musculus) after 20 mg/kg subcutaneous dose; outline: as §1

| SMILES | Delta mean survival time (Plasmodium berghei [1]) | Delta mean survival time (Plasmodium berghei [2]) | Delta mean survival time (Plasmodium berghei [3]) | No. of cured mice (Plasmodium berghei [4]) | No. of cured mice (Plasmodium berghei [5]) | No. of cured mice (Plasmodium berghei [6]) | Delta mean survival time (Plasmodium berghei [7]) | Delta mean survival time (Plasmodium berghei [8]) | Delta mean survival time (Plasmodium berghei [7]; 80 mg/kg) |
| --- | --- | --- | --- | --- | --- | --- | --- | --- | --- |
| O=C1CC(c2ccc(C(F)(F)F)cc2)Cc2nc3ccc(I)cc3c(O)c21 (centres undefined) | 0.4 | 0.4 | 0.2 |  |  |  |  |  |  |
| COc1cc(C2C/C(=N\CCCN3CCCC3)c3c(n(O)c4ccc(Cl)cc4c3=O)C2)cc(OC)c1OC (centres undefined) | 0.6 | 6.4 | 0.2 |  |  |  |  |  |  |
| CC(C)C1CC(=O)c2c(n(C)c3ccccc3c2=O)C1 (centres undefined) | 0.2 | 0.5 | -0.2 |  |  |  |  |  |  |
| CCN(CC)CCOc1ccc(C2CC(=O)c3c(n([O-])c4ccc(Cl)cc4c3=O)C2)cc1.[Na+] (centres undefined) | 1.5 | 5.3 |  |  |  |  |  |  |  |
| CCCCCCC/N=C1\CC(c2cccc(C(F)(F)F)c2)Cc2c1c(=O)c1cc(Cl)ccc1n2O (centres undefined) | 5 |  |  | 3 | 5 | 5 | 2.8 |  |  |
| CN(C)CCC/N=C1\CC(c2ccc(C(F)(F)F)cc2)Cc2nc3cccc(Cl)c3c(O)c21 (centres undefined) | 24.9 |  | 7.7 | 4 |  | 5 |  |  |  |
| CN1CCN(CCC/N=C2\CC(c3ccc(Cl)c(Cl)c3)Cc3c2c(=O)c2cc(Cl)ccc2n3O)CC1 (centres undefined) |  |  | 7.4 | 5 | 5 | 5 |  |  |  |
| CC1(C)CC(=O)c2c(nc3ccccc3c2O)C1 | 5.6 |  | 3.8 | 2 |  | 5 |  |  |  |
| O=C1CC(c2cccc(C(F)(F)F)c2)Cc2c1c(=O)c1cc(Cl)ccc1n2O (centres undefined) | 13.4 |  | 8.8 | 3 | 5 | 5 | 12.1 | 6 |  |
| O=C1CC(c2ccc(C(F)(F)F)cc2)Cc2nc3ccc(C(F)(F)F)cc3c(O)c21 (centres undefined) | 0.1 | -0.1 | 0.1 |  |  |  |  |  |  |
| CCc1ccc2nc3c(c(O)c2c1)C(=O)CC(c1ccc(C(F)(F)F)cc1)C3 (centres undefined) | 0.4 | 0.2 | 0 |  |  |  |  |  |  |
| COc1ccccc1C1CC(=O)c2c(nc3ccc(Cl)cc3c2O)C1 (centres undefined) | 0.7 |  | 8.3 | 4 |  | 5 |  |  |  |
| CC1(C)CC(=O)c2c(nc3ccc(Cl)cc3c2O)C1 |  |  |  |  | 3 | 4 |  |  |  |
| CCC1C(=O)c2c(nc3ccc(Cl)cc3c2O)CC1c1ccc(C(F)(F)F)cc1 (centres undefined) | 1.2 | 1.6 | 0.6 |  |  |  |  |  |  |
| O=C1CC(c2ccc(C(F)(F)F)cc2)Cc2nc3ccccc3c(O)c21 (centres undefined) | 10.8 |  | 4.6 | 4 | 5 | 5 | 8.2 | 2.7 |  |
| CN(C)CCC/N=C1\CC(c2ccc(C(F)(F)F)cc2)Cc2nc3c(Cl)cc(Cl)cc3c(O)c21 (centres undefined) | 8 |  | 6.3 | 4 | 5 | 5 | 8.2 |  |  |
| O=C1CC(c2ccc(C(F)(F)F)cc2)Cc2nc3ccc(F)cc3c(O)c21 (centres undefined) | 8.9 |  | 7.1 |  |  | 5 |  |  |  |
| CN(C)CCC/N=C1\CC(c2ccc(C3CCCCC3)cc2)Cc2c1c(=O)c1cc(Cl)ccc1n2O (centres undefined) | 9.4 |  | 5 | 3 |  | 5 |  |  |  |
| O=C1CC(c2ccc(Cl)c(Cl)c2)Cc2c1c(=O)c1c(Cl)c(Cl)ccc1n2O (centres undefined) | 0.1 | 0.3 |  |  |  |  |  |  |  |
| CCCCCCn1c2c(c(=O)c3cc(Cl)ccc31)C(=O)CC(c1ccc(C(F)(F)F)cc1)C2 (centres undefined) | 0 | 0.1 | 0.1 |  |  |  |  |  |  |
| O=C1CC(c2ccc(C3CCCCC3)cc2)Cc2nc3ccc(Cl)cc3c(O)c21 (centres undefined) | 0.2 | 1.6 | 0.2 |  |  |  |  |  |  |
| CCCC/N=C1\CC(c2ccc(Cl)c(Cl)c2)Cc2c1c(=O)c1cc(Cl)ccc1n2O (centres undefined) |  |  | 6.1 | 3 | 5 | 5 |  | 2.5 | 9.9 and 8.3 |
| O=C1CC(c2ccc(C(F)(F)F)cc2)Cc2nc3cc(Cl)ccc3c(O)c21 (centres undefined) | 0.2 | 0.4 | -0.4 |  |  |  |  |  |  |

| SMILES | Delta mean survival time (Plasmodium berghei [1]) | Delta mean survival time (Plasmodium berghei [2]) | Delta mean survival time (Plasmodium berghei [3]) | No. of cured mice (Plasmodium berghei [4]) | No. of cured mice (Plasmodium berghei [5]) | No. of cured mice (Plasmodium berghei [6]) | Delta mean survival time (Plasmodium berghei [7]) | Delta mean survival time (Plasmodium berghei [8]) | Delta mean survival time (Plasmodium berghei [7]; 80 mg/kg) |
| --- | --- | --- | --- | --- | --- | --- | --- | --- | --- |
| CN(C)CCC/N=C1\CC(c2ccccc2Cl)Cc2nc3ccc(Cl)cc3c(O)c21 (centres undefined) | 11.3 |  | 5.6 | 2 | 5 | 5 | 6.3 |  |  |
| Cn1c2c(c(=O)c3cc(Cl)ccc31)C(=O)CC(c1ccc(Cl)c(Cl)c1)C2 (centres undefined) | 0.6 | 0.2 | 0 |  |  |  |  |  |  |
| O=C1CC(c2ccc(Cl)cc2Cl)Cc2nc3c(Cl)ccc(Cl)c3c(O)c21 (centres undefined) | 0.3 | -0.1 | 0.1 |  |  |  |  |  |  |
| CSc1ccc(C2CC(=O)c3c(nc4ccc(Cl)cc4c3O)C2)cc1 (centres undefined) | 8.6 | 12.4 | 4.4 |  |  |  |  |  |  |
| O=C1CC(c2ccc(C(F)(F)F)cc2)Cc2nc3c(Cl)cc(Cl)cc3c(O)c21 (centres undefined) | 0.4 | 0 | -0.2 |  |  |  |  |  |  |
| CN(C)CCC/N=C1\CC(c2cccc(C(F)(F)F)c2)Cc2c1c(=O)c1cc(Cl)ccc1n2O (centres undefined) | 12.4 |  | 6.9 | 4 | 5 | 5 | 9.6 | 4.8 |  |
| CN(C)CCCCCCC/N=C1\CC(c2ccc(Cl)c(Cl)c2)Cc2c1c(=O)c1cc(Cl)ccc1n2O (centres undefined) |  |  | 6.5 | 5 | 5 | 5 | 11.3 |  |  |
| O=c1c2c(n(O)c3ccc(Cl)cc13)CC(c1ccc(Cl)c(Cl)c1)C/C2=N\CCCN1CCCCC1 (centres undefined) | 8.7 |  | 5.9 | 4 | 5 | 5 | 9.2 |  |  |
| O=C1CC(c2ccc(C(F)(F)F)cc2)Cc2nc3c(Br)cc(Br)cc3c(O)c21 (centres undefined) | 0.2 | 0 | 0.6 |  |  |  |  |  |  |
| CN(C)CCC/N=C1\CC(C)(C)Cc2c1c(=O)c1cc(Cl)ccc1n2O | 0.4 | 2.8 | 0.2 |  |  |  |  |  |  |
| CN(C)CCC/N=C1\CC(c2ccncc2)Cc2c1c(=O)c1cc(Cl)ccc1n2O (centres undefined) | 0 | 1.4 | 0 |  |  |  |  |  |  |
| CCN(CC)CCC/N=C1\CC(c2cc(OC)c(OC)c(OC)c2)Cc2c1c(=O)c1cc(Cl)ccc1n2O (centres undefined) | 0.7 | 6.1 | 0.4 |  |  |  |  |  |  |
| O=C1CC(c2ccncc2)Cc2nc3ccc(Cl)cc3c(O)c21 (centres undefined) | 0.8 | 2.2 | 0.2 |  |  |  |  |  |  |
| O=C1CC(c2ccc(Cl)cc2Cl)Cc2nc3cc(Cl)ccc3c(O)c21 (centres undefined) | 0.1 | 1.3 | -0.1 |  |  |  |  |  |  |
| CCCC/N=C1\CC(c2ccc(C(F)(F)F)cc2)Cc2nc3ccc(Cl)cc3c(O)c21 (centres undefined) | 10.1 |  | 6 | 1 |  | 5 |  |  |  |
| O=C1CC(c2ccc(Cl)c(Cl)c2)Cc2c1c(=O)c1cc(Cl)ccc1n2O (centres undefined) | 11 |  | 5 | 2 | 5 | 5 | 10.8 | 3.2 |  |
| CN(C)CCC/N=C1\CC(c2ccc(C(F)(F)F)cc2)Cc2nc3ccc(C(F)(F)F)cc3c(O)c21 (centres undefined) | 7.1 |  | 3.1 |  |  | 5 |  |  |  |
| COc1ccc2nc3c(c(O)c2c1)/C(=N/CCCN(C)C)CC(c1ccc(C(F)(F)F)cc1)C3 (centres undefined) | 8.7 |  | 5.5 | 2 | 5 | 5 | 6.1 | 0.7 |  |
| O=C1CC(c2ccc(C(F)(F)F)cc2)Cc2nc3cccc(Cl)c3c(O)c21 (centres undefined) |  |  | 8.7 | 5 |  | 5 |  |  |  |
| CN(C)CCC/N=C1\CC(c2ccc(C(F)(F)F)cc2)Cc2nc3c(Br)cc(Br)cc3c(O)c21 (centres undefined) | 0.2 | 0.4 | 0.2 |  |  |  |  |  |  |
| CCCCn1c2c(c(=O)c3cc(Cl)ccc31)C(=O)CC(c1ccc(C(F)(F)F)cc1)C2 (centres undefined) | -0.2 | 0.4 | -0.2 |  |  |  |  |  |  |
| CCN(CC)CC(C)(C)C/N=C1\CC(c2cc(OC)c(OC)c(OC)c2)Cc2c1c(=O)c1cc(Cl)ccc1n2O (centres undefined) | 0.7 | 4.7 | 0.5 |  |  |  |  |  |  |
